Measured values gathered from unrelated publications.
PRKCB: Protein kinase C beta type (PRKCB, Homo sapiens, UniProt P05771)
KMT5A: N-lysine methyltransferase KMT5A (KMT5A, Homo sapiens, UniProt Q9NQR1)
CCKAR: Cholecystokinin receptor type A (CCKAR, Homo sapiens, UniProt P32238)
LATS1: Serine/threonine-protein kinase LATS1 (LATS1, Homo sapiens, UniProt O95835)

SMILES	target	test	system	setting	inhibition
O=C(c1ccc(F)cc1)N(Cc1ccccc1)C1CCCCC1	Alpha-2A adrenergic receptor (ADRA2A, Homo sapiens, UniProt P08913)	cell-free assay	–	10 µM	13%
Cc1ccc(Nc2nccc(N(C)c3ccc4c(C)n(C)nc4c3)n2)cc1S(N)(=O)=O	PRKCB	enzyme activity, inhibitor	–	10 µM	5%
O=c1c(O)cccc2c([C@H]3Oc4cc(O)cc(O)c4C[C@H]3O)cc(O)c(O)c12	KMT5A	cell-free assay	–	10 µM	3%
O=C1N=C(N2CCCCN2)S/C1=C\c1ccc(F)cc1O	CCKAR	ligand displacement, radioligand	–	10 µM	10%
COc1cc2ncnc(Nc3ccc(Oc4ccccc4)cc3C)c2cc1OC	PRKCB	enzyme activity, inhibitor	–	1 µM	7%
Oc1cccc(Nc2nc(-c3ccc(F)cc3F)cs2)c1	5-hydroxytryptamine receptor 3A (HTR3A, Homo sapiens, UniProt P46098)	ligand displacement, radioligand	–	10 µM	0.9%
COc1ccc(C(=O)c2coc3c2C(=O)C(=O)C(Cl)=C3)cc1	Peptide deformylase, mitochondrial (Homo sapiens, UniProt Q9HBH1)	enzyme activity, inhibitor	–	100 µM	≥ 100%
O=C(O)c1ncccc1O	Neutrophil collagenase (MMP8, Homo sapiens, UniProt P22894)	enzyme activity, inhibitor, fluorescence	–	1 mM	~50%
O=C(c1ccc(Cl)cc1)N(Cc1ccccc1)C1CCCCC1	CCKAR	cell-free assay	–	10 µM	-9.6%
O=C(O[C@@H]1Cc2c(O)cc(O)cc2O[C@@H]1c1cc(O)c(O)c(O)c1-c1c([C@H]2Oc3cc(O)cc(O)c3C[C@H]2O)cc(O)c(O)c1O)c1cc(O)c(O)c(O)c1	KMT5A	cell-free assay	–	10 µM	17%
COc1cc(NC(C)=O)c(Cl)cc1C(=O)Nc1nccs1	Androgen receptor (AR, Homo sapiens, UniProt P10275)	cell-free assay	–	10 µM	-19.5%
Cn1cncc1C1=CN(c2ncnc3[nH]cnc23)CCS1	LATS1	enzyme activity, inhibitor, radiometric	–	2 µM	96.1%
COc1cc(-c2cc(-c3ccc(N4CCNCC4)cc3)cnc2N)cc(OC)c1OC	Tyrosine-protein kinase ABL1 (ABL1, Homo sapiens, UniProt P00519, T315I)	enzyme activity, inhibitor	–	1 µM	57%
O=C(O)CCCCCCCCCCCC[C@@H]1C=CCC1	KMT5A	cell-free assay	–	10 µM	-10%
CCN1CCN(Cc2ccc(NC(=O)c3ccc(C)c(/C=C/c4cnc5[nH]ccc5c4OC)c3)cc2C(F)(F)F)CC1	Serine/threonine-protein kinase greatwall (MASTL, Homo sapiens, UniProt Q96GX5)	target engagement in cells, inhibitor, chemoproteomics	A-375	0.5 µM	0.239%
CN(C)c1ccc2nc3ccc(=[N+](C)C)cc-3sc2c1	KMT5A	cell-free assay	–	10 µM	43%
CCCCCCCCCCCCCCCc1cccc(O)c1C(=O)O	Histone acetyltransferase p300 (EP300, Homo sapiens, UniProt Q09472)	enzyme activity, inhibitor, fluorescence	–	52 µM	~60%
CCN(c1cc(C#CCN2CCOCC2)cc(C(=O)NCc2c(C)cc(C)[nH]c2=O)c1C)[C@H]1CC[C@H](N(C)CCOC)CC1	Protein arginine N-methyltransferase 6 (PRMT6, Homo sapiens, UniProt Q96LA8)	enzyme activity, inhibitor	–	1 µM	6%
COc1cc(NC(C)CCCN)c2ncccc2c1 (centres unmarked)	KMT5A	cell-free assay	–	10 µM	28%
CCN(CC)CCNC(=O)c1c(C)[nH]c(/C=C2\C(=O)Nc3ccc(F)cc32)c1C	cAMP-dependent protein kinase catalytic subunit alpha (PRKACA, Bos taurus, UniProt P00517)	enzyme activity, inhibitor	–	0.3 µM	0%
O=C1C=C2CC3(O)COc4c(ccc(O)c4O)C3=C2C=C1O (centres unmarked)	KMT5A	cell-free assay	–	10 µM	8%
CSc1nc(C)c(-c2ccnc(Nc3ccc(N4CCOCC4)cc3)c2)[nH]1	PRKCB	enzyme activity, inhibitor	–	10 µM	1.3%
Cc1cc(-c2ccc(/N=N/c3ccc4c(S(=O)(=O)O)cc(S(=O)(=O)O)c(N)c4c3O)c(C)c2)ccc1/N=N/c1ccc2c(S(=O)(=O)O)cc(S(=O)(=O)O)c(N)c2c1O	KMT5A	cell-free assay	–	10 µM	78%
Cn1cnc(Br)c1C1=CN(c2ncnc3[nH]cnc23)CCS1	LATS1	enzyme activity, inhibitor, radiometric	–	2 µM	97.3%
CN(C)C1CCN(CC#Cc2nn(C3CCCC3)c3nc(NCc4ccccc4)ncc23)C1 (centres unmarked)	Dual specificity mitogen-activated protein kinase kinase 6 (MAP2K6, Homo sapiens, UniProt P52564)	enzyme activity, inhibitor, FRET	–	10 µM	8%
O=C1C=CC(=O)c2c(O)cccc21	KMT5A	cell-free assay	–	10 µM	19%
